From PubChem BioAssay
The list is not random: actives were taken first. Their share in the collection is about 1.9%.
PLC-beta3 inh: PLC-beta3 (human) inhibition, primary screen; Q01970; AID 720704; Purified PLC-beta3, fluorogenic substrate, fluorescence; 370,000 tested, 0.18% active; inhibition, % at 12.2 µM; in the data active = inhibition above about 11%;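 also: 0% = median of compound wells on plate and 100% = full blocker control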
TbMetRS inhib: Trypanosoma brucei MetRS inhibition; inhibition, % at 11.9 µM; 360,000 tested, 0.4% active; purified T. brucei MetRS, ATP depletion, Kinase-Glo luminescence;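 active = inhibition above a per-plate cutoff of the control wells' mean inhibition plus 3 SD, cut at about 5.5% in these data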;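 also: 0% = DMSO wells median and 100% = median of wells with control inhibitor compound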
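assay system = parasite MetRS enzyme | timing = 15 min preincubation, 2 h reaction, all 25 °C | evaluation = percent inhibition relative to median high and low control wells | medium = HEPES buffer containing pyrophosphatase, BSA, spermine, DTT | compound = single dose, 11.9 µM final nominal, 0.9% final DMSO | detection = Kinase-Glo luminescence, ATP depletion format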
DAGLB inh: blocks human DAGLB lipase activity. HEK293T DAGLB membrane lysate, EnzChek fluorogenic substrate. 340,000 tested, 0.059% active. AID 504411. Q8NCG7. inhibition, % at 5.17 µM; in the data active = inhibition above about 34%;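 also: 0% = enzyme with vehicle and 100% = wells lacking enzyme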
PLCg1 inh: PLC-gamma1 (human) inhibition, primary screen; P19174; purified PLC-gamma1, fluorogenic substrate, fluorescence; inhibition, % at 12.2 µM; 370,000 tested, 0.84% active
sPLA2-III inh: Blocks human group III sPLA2 activity. 370,000 tested, 0.56% active. AID 743126. inhibition, % at 12.2 µM. QFRET BODIPY PC-A2 liposome hydrolysis, fluorescence. Q9NZ20;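 active = inhibition above mean plus 3 SD of compounds lying within the high and low control bounds, cut at about 19% in these data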;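 also: 0% = median of test compound wells and 100% = no enzyme DMSO wells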
Target sequence (Q9NZ20 whole entry, looked up): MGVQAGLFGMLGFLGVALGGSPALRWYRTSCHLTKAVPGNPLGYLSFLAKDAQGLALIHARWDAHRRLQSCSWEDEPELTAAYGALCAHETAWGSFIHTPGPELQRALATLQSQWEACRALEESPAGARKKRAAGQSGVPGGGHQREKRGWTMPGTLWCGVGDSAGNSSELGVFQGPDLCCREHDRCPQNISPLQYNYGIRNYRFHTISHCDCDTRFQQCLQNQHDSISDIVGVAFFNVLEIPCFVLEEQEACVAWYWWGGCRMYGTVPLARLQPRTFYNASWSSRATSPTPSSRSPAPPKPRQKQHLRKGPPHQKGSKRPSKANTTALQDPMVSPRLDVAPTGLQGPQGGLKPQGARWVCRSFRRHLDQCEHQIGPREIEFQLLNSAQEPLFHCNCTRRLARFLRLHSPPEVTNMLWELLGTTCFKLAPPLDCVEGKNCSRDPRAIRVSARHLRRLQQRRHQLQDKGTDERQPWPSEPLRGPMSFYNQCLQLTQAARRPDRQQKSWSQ
PLCgamma1 ctr: inhibits human PLC-gamma1 in PLC-beta3 counter-screen; AID 743258; shares compounds with PLCg1 inh; purified PLC-gamma1, fluorogenic substrate, fluorescence; 3,300 tested, 3.1% active; inhibition, % at 12.3 µM
PLCbeta3 conf: human PLC-beta3 inhibition, confirmation | purified PLC-beta3, fluorogenic substrate fluorescence | AID 743261 | inhibition, % at 12.3 µM | 3,300 tested, 1% active | shares compounds with PLCg1 inh; in the data active = inhibition above about 11%
Active calls of the source: *; / = not tested or not shown. Rule as the data show it, unless noted: active = inhibition above about 9.5%; inactive = the rest.

SMILES	PLC-beta3 inh	TbMetRS inhib	DAGLB inh	PLCg1 inh	sPLA2-III inh	PLCgamma1 ctr	PLCbeta3 conf
CC(C)CC(N)c1csc(NC(=O)c2cc(C(C)(C)C)nn2Cc2ccccc2)n1 (stereo not given)	5	0	/	16*	12	-3	-1
CC1(C)Cc2ccccc2C(/C(=N/O)C(N)=O)=N1	5	0	0	11*	-6	2	1
O=S1(=O)c2c(NCc3ccco3)cccc2Oc2ccccc2CN1Cc1cn(Cc2ccccc2C(F)(F)F)nn1	-49	/	/	-33	-7	/	/
CC(C)CC(C)NNC(=O)c1cc2ccccc2[nH]1 (stereo not given)	-3	0	0	0	0	/	/
COC(=O)c1cc2c(c3c4cc(OC)ccc4n(S(=O)(=O)c4cccc(C)c4)c13)C(=O)N(Cc1ccc(C(F)(F)F)cc1)C2	-9	/	/	-11	-1	/	/
COC(=O)c1cccc(NC(=O)Cn2cnc3c2c(=O)n(C)c(=O)n3C)c1	5	0	0	1	2	/	/
COc1ccc(OC)c(NC(=O)COc2coc(CN3CCCc4ccccc43)cc2=O)c1	-6	0	2	17*	-4	-8	-5
CC(=O)c1c(C)nc2ccc(Br)cc2c1-c1ccccc1	5	0	-1	0	4	/	/
COC(=O)[C@]12C[C@H](CC(=O)NCc3cccc4ccccc34)C(=O)N(Cc3ccccc3)C1=C[C@H](C(C)C)O[C@@H]2C1CC1	1	/	/	-60	1	/	/
O=C(Nc1ccccc1)c1cc([N+](=O)[O-])ccc1NC1CCCCC1	9	0	-6	9.8*	-4	-1	-3
c1cn2c(NC3CCCCC3)c(-c3ccc(SC4CCCCC4)cc3)nc2cn1	-356	0	-2	-245	-2	/	/
O=C(CCc1n[nH]c(=O)[nH]c1=O)N1CCOCC1	11*	0	3	6	6	-8	-1
CCOc1cc(/C=N\NC(=O)Cn2nnc3ccccc32)ccc1O	4	0	-1	10*	2	4	5
O=C(NCCc1cccs1)Nc1nnc([C@H]2C[C@H](O)[C@@H](CO)O2)s1	-2	0	/	11*	-1	-12	-8
O=c1c2c3c(sc2nc(NCCO)n1CCc1ccccc1)CCCCC3	3	0	-1	7	9	/	/
Cc1ccc(NC(=S)Nc2cccc(-c3n[nH]c(=S)o3)c2)cc1	-26	1	3	-21	8	/	/
CN(C(=O)CCS(=O)(=O)c1ccc2c(c1)oc(=O)n2C)C1CCCCC1	-4	0	-2	14*	5	-6	-1
ONC(=Nc1ccc(Cl)cc1)c1ccccc1	12*	0	-1	-2	-3	-6	12*
O=C(NCc1ccc2c(c1)OCO2)Nc1ccc([N+](=O)[O-])cc1	0	1	-1	11*	4	3	5
COc1ccccc1OCCCN1CCC(C(O)(c2ccccc2)c2ccccc2)CC1	2	-1	/	1	-12	/	/
Nc1[nH]c(C(=O)c2ccccc2)c(-c2ccccc2Br)c1C(=O)c1cccs1	-12	/	/	-12	2	/	/
O=[N+]([O-])c1ccc(C(=S)N2CCN(Cc3ccccc3)CC2)cc1	3	0	-5	10*	11	0	2
COc1ccc2ccccc2c1C=NNC(=O)CN1CCN(Cc2ccccc2)CC1	-2	/	/	-1	-2	/	/
Cc1cccc(CSc2nnc(-c3cnccn3)n2C)c1	2	-1	1	12*	10	0	0
COCCCNC(=O)C1CC(=O)N(CCc2ccc(OC)c(OC)c2)C1 (stereo not given)	3	0	-2	14*	13	2	0
